The subject of assay [1] is Rattus norvegicus. Nature of the assay: Adjuvant arthritic activity in rat uninjected leg on day 16 tested at 50 mg/kg perorally. In kind it is functional. Particulars: 384 h, route oral. The procedure, abridged: (§1)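 Rats received oral doses daily from the day of adjuvant injection for 17 days, skipping days 4, 5, 11 and 12. Leg volumes were compared with those of an arthritic vehicle-control group. Significance was judged by Student's t test.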

Assay [2] relates to Mus musculus. Nature of the assay: Cutaneous oxazolone induced contact sensitivity in mouse and percent stimulation in right hind paw was determined at a dose 25 mg/kg perorally. As to conditions: route oral.
For assay [3], the system named is Rattus norvegicus. The assay can be described thus: Adjuvant arthritic activity in rat injected leg on day 16 tested at 50 mg/kg perorally. In kind it is functional. As to conditions: 384 h, route oral. The procedure, abridged: as §1
The test system of assay [4] is Rattus norvegicus. Nature of the assay: Adjuvant arthritic activity in rat injected leg on day 3 tested at 50 mg/kg perorally. Particulars: 72 h, route oral. The class given is functional. In a few lines: as §1
Assay [5] has as its system Rattus norvegicus. The assay can be described thus: Adjuvant arthritic activity in rat uninjected leg on day 16 tested at 50 mg/kg perorally. The class given is functional. Particulars: 384 h, route oral. In a few lines: as §1
Assay [6] deals with Mus musculus. Nature of the assay: Cutaneous oxazolone induced contact sensitivity in mouse and percent stimulation in right hind paw was determined at a dose 25 mg/kg perorally. As to conditions: route oral.
The subject of assay [7] is Rattus norvegicus. The assay can be described thus: Adjuvant arthritic activity in rat injected leg on day 3 tested at 50 mg/kg perorally. The class given is functional. As to conditions: 72 h, route oral. In a few lines:
as §1

Assay [8] concerns Rattus norvegicus. Nature of the assay: Adjuvant arthritic activity in rat injected leg on day 16 tested at 50 mg/kg perorally. The class given is functional. Particulars: 384 h, route oral. In a few lines:
as §1

The subject of assay [9] is Rattus norvegicus. Nature of the assay: Adjuvant arthritic activity in rat uninjected leg on day 16 tested at 20 mg/kg perorally. The class given is functional. Particulars: 384 h, route oral. The procedure, abridged:
as §1

Assay [10] relates to Mus musculus. The assay can be described thus: Cutaneous oxazolone induced contact sensitivity in mouse and percent stimulation in right hind paw was determined at a dose 20 mg/kg perorally. As to conditions: route oral.
The subject of assay [11] is Rattus norvegicus. The assay can be described thus: Adjuvant arthritic activity in rat injected leg on day 16 tested at 20 mg/kg perorally. In kind it is functional. As to conditions: 384 h, route oral. In a few lines: as §1

This passage reports inhibition in vivo and Stimulation results from ChEMBL document CHEMBL1122599, “Antiinflammatory activity of 5,6-diaryl-2,3-dihydroimidazo[2,1-b]thiazoles. Isomeric 4-pyridyl and 4-substituted phenyl derivatives” (1984).

On to `Fc1ccc(-c2c(-c3ccncc3)nc3n2CCS3)cc1`, for which the values for the inhibition in vivo at 50 mg/kg in the assay on Rattus norvegicus [1], in the assay on Rattus norvegicus [3] and with Rattus norvegicus [4] were -9%, 4% and -2%, respectively. In addition, the Stimulation in the assay with Mus musculus [2] turned out to be 15%.
As for `COc1ccc(-c2nc3n(c2-c2ccc(OC)cc2)CCS3)cc1`, the inhibition in vivo (as a rule, the change of the read-out against control, counted positive when it falls) at 50 mg/kg turned out to be 29% with Rattus norvegicus [5], 25% with Rattus norvegicus [7] and 36% in the assay on Rattus norvegicus [8]. Further, in the assay on Mus musculus [6], the Stimulation is recorded as 194%.
Consider `c1cc(-c2nc3n(c2-c2ccncc2)CCS3)ccn1`, for which the inhibition in vivo at 50 mg/kg is -3% with Rattus norvegicus [1], 7% in the assay on Rattus norvegicus [3] and -4% with Rattus norvegicus [7].
As for `CSc1ccc(-c2c(-c3ccncc3)nc3n2CCS3)cc1`, the inhibition in vivo at 50 mg/kg in the assay with Rattus norvegicus [5] was -18%; with Rattus norvegicus [3], 8%; with Rattus norvegicus [4], 7%. Also, the Stimulation with Mus musculus [2] came to 19%.
The corresponding values for `COc1ccc(-c2c(-c3ccncc3)nc3n2CCS3)cc1` are -37%, 1%, 0% and 42%.
For the compound `C[C@]12C=CC(=O)C=C1CC[C@@H]1[C@@H]2[C@@H](O)C[C@@]2(C)[C@H]1CC[C@]2(O)C(=O)CO` [PREDNISOLONE], the values for the inhibition in vivo at 20 mg/kg in the assay on Rattus norvegicus [9] and in the assay with Rattus norvegicus [11] were 54% and 42%, respectively. Moreover, in the assay on Rattus norvegicus [4], the inhibition in vivo at 50 mg/kg came out at 28%. Also, the Stimulation with Mus musculus [10] is -12%.
On to `COc1ccc(-c2nc3n(c2-c2ccncc2)CCS3)cc1`, for which the inhibition in vivo at 50 mg/kg with Rattus norvegicus [1] turned out to be 21%; with Rattus norvegicus [3] it was 20%; with Rattus norvegicus [4], 15%. The Stimulation in the assay with Mus musculus [2] is on record as 59%.
For `c1ccc([C@H]2CN3CCSC3=N2)cc1` [LEVAMISOLE], in that order: 1%, -2%, 0% and 230%.
For `CSc1ccc(-c2nc3n(c2-c2ccncc2)CCS3)cc1`, in that order: 16%, 12%, 16% and 19%.
Consider `Fc1ccc(-c2nc3n(c2-c2ccncc2)CCS3)cc1`, for which the figures for the inhibition in vivo at 50 mg/kg in the assay on Rattus norvegicus [5], with Rattus norvegicus [4] and in the assay on Rattus norvegicus [8] were 44%, 27% and 38%, respectively. In addition, in the assay with Mus musculus [6], the Stimulation is listed as 69%.
